# Active and inactive are the calls of the source. No cut-off for these calls is given here.
# Columns and labels:
# [1] = molecular target: T1, MAP kinase-interacting serine/threonine-protein kinase 1 (Homo sapiens, UniProt Q9BUB5); test: Inhibition of MNK1 (unknown origin) incubated for 60 mins using CREB as substrate in presence of ATP by LANCE Ultra kinase assay
# Target sequence in this assay (Q9BUB5 whole entry): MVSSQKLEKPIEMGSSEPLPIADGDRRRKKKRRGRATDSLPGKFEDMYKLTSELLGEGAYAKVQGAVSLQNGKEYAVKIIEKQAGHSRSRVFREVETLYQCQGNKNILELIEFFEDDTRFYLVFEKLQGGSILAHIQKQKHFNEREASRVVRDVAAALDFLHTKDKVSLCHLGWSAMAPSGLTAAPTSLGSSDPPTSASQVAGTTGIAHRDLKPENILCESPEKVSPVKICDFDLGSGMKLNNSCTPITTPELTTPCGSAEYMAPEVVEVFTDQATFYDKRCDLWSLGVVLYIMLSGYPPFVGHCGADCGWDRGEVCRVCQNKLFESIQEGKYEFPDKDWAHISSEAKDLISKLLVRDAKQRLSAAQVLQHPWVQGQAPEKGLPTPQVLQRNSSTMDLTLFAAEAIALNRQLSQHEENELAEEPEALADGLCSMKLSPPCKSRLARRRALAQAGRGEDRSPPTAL
# [2] = test system: 3T3-L1; test: Inhibition of MNK in mouse 3T3-L1 cells assessed as inhibition of eIF4E phosphorylation at 5 uM incubated for 2 hrs by Western blot analysis; type: cell-based
# Summary of the method: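 Mouse 3T3-L1 cells exposed to compound at 5 μM for 2 h; lysates resolved by SDS-PAGE and immunoblotted for phospho-eIF4E. Reference MNK inhibitor run in parallel at 1 μM.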
# [3] = molecular target: mTORC1 (Homo sapiens) (UniProt P42345+Q8N122+Q9BVC4); test: Inhibition of mTORC1 in human LNCaP C4-2B cells assessed as inhibition of phosphorylation of S6K at Thr389 at 5 uM incubated for 2 hrs by Western blot analysis; type: cell-based
# Summary of the method: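 C4-2B prostate cancer cells treated with inhibitor; lysates probed by Western blot for p-eIF4E, p-S6K (Thr389), p-rpS6 (Ser240/244) and p-AKT (Ser473).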
# [4] = test system: MEF; test: Inhibition of MNK in MNK2 knockout mouse MEF cells assessed as inhibition of eIF4E phosphorylation at 3 uM incubated for 2 hrs by Western blot analysis; type: cell-based
# Summary of the method: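 MEFs lacking MNK1 or MNK2 (wild-type for comparison) treated 2 h at indicated concentrations; lysates immunoblotted for p-eIF4E, which reflects the remaining MNK isoform; quantified from three independent experiments, SEM.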
# [5] = molecular target: T1, MAP kinase-interacting serine/threonine-protein kinase 1; test: Inhibition of MNK1 (unknown origin) at 3 uM in presence of ATP by kinase assay
# Summary of the method: (§1)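 Single-point kinase profiling: inhibitor tested at 3 μM against a panel of 60 kinases from different families, activity presented as heatmap.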
# Target sequence in this assay (Q9BUB5 whole entry, looked up): as the sequence (Q9BUB5 whole entry) above
# [6] = organism: Homo sapiens; test: Inhibition of QIK (unknown origin) at 3 uM in presence of ATP by kinase assay; summary of the method: as §1
# [7] = molecular target: Mitogen-activated protein kinase 8 (Homo sapiens) (UniProt P45983); test: Inhibition of JNK1 (unknown origin) at 3 uM in presence of ATP by kinase assay
# [8] = molecular target: Mitogen-activated protein kinase 9 (Homo sapiens) (UniProt P45984); test: Inhibition of JNK2 (unknown origin) at 3 uM in presence of ATP by kinase assay
# [9] = test system: A549; test: Antiproliferative activity against human A549 cells assessed as reduction in cell viability at 5 uM incubated upto 6 days by trypan blue assay; type: functional, cell-based; conditions: time <= 6.0 day
# Summary of the method: (§2)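 A549 or MDA-MB-231 cells cultured with 5 μM compound for up to 6 days; cell number counted over time; p-eIF4E followed by immunoblot up to 96 h.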
# [10] = test system: MDA-MB-231; test: Antiproliferative activity against human MDA-MB-231 cells assessed as reduction in cell viability at 5 uM incubated upto 6 days by trypan blue assay; type: functional, cell-based; conditions: time <= 6.0 day; summary of the method: as §2
# [11] = test system: A549; test: Induction of cell cycle arrest in human A549 cells assessed as decrease in cyclin D3 level at 5 uM incubated for 24 hrs by Western blot analysis; type: functional, cell-based
# Summary of the method: (§3)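 A549 and MDA-MB-231 cells treated 24 h with 5 μM; lysates resolved by SDS-PAGE and immunoblotted for cyclin B1, cyclin D3 and MMP-3.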
# [12] = test system: MDA-MB-231; test: Induction of cell cycle arrest in human MDA-MB-231 cells assessed as decrease in cyclin D3 level at 5 uM incubated for 24 hrs by Western blot analysis; type: functional, cell-based; summary of the method: as §3
# [13] = test system: A549; test: Induction of cell cycle arrest in human A549 cells assessed as accumulation of cells at G2/M phase at 5 uM incubated for 8 hrs by propidium iodide staining based flow cytometry (Rvb=6.5%); type: functional
# [14] = test system: A549; test: Induction of cell cycle arrest in human A549 cells assessed as accumulation of cells at S phase at 5 uM incubated for 8 hrs by propidium iodide staining based flow cytometry (Rvb=1.7%); type: functional
# [15] = test system: A549; test: Induction of cell cycle arrest in human A549 cells assessed as accumulation of cells at G0/G1 phase at 5 uM incubated for 16 hrs by propidium iodide staining based flow cytometry (Rvb=75.4%); type: functional
# [16] = test system: A549; test: Antimigratory activity against human A549 cells assessed as inhibition of cell migration at 5 uM and measured upto 24 hrs by scratch wound healing assay; type: functional, cell-based
# Summary of the method: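 Scratch wound-healing: A549 or MDA-MB-231 monolayers wounded, then exposed to 5 μM compound or DMSO; wound imaged at 6 and 24 h; percentage change in wound area quantified by image analysis at each time point.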
# [17] = Half life in mouse at 25 mg/kg, iv and measured upto 24 hrs; type: ADME, organism-based; conditions: in vivo
# [18] = AUC (0-t) in mouse at 25 mg/kg, iv and measured upto 24 hrs; type: ADME, organism-based; design: time < 24 hrs, dose 25 mg/kg, route iv; conditions: in vivo
# [19] = Tmax in mouse at 50 mg/kg, po and measured upto 24 hrs; type: ADME, organism-based; conditions: in vivo
# [20] = Clearance in mouse at 50 mg/kg, po and measured upto 24 hrs; type: ADME, organism-based; conditions: in vivo
# [21] = AUC (0-t) in mouse at 50 mg/kg, po and measured upto 24 hrs; type: ADME, organism-based; design: dose 50 mg/kg, time < 24 hrs, route po; conditions: in vivo
# [22] = test system: A549; test: Antitumor activity against human A549 cells xenografted in BALB/C nude mouse assessed as T/C ratio at 150 mg/kg, po QD for 14 days; type: functional; conditions: time 14 day
# Summary of the method: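 A549 xenografts in nude mice; compound given orally once daily at 75 or 150 mg/kg for 14 days, irinotecan reference at 3 mg/kg; tumor growth tracked as T/C ratio (relative tumor proliferation rate); body weight monitored.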
# [23] = test system: MAP kinase-interacting kinase MNK1/2 (Homo sapiens); test: Inhibition of MNK in human A549 cells assessed as reduction in TNF-alpha level at 1 to 10 uM incubated for 48 hrs by ELISA; conditions: dose 1-10 µM
# [24] = test system: MAP kinase-interacting kinase MNK1/2 (Homo sapiens); test: Inhibition of MNK in human U-937 cells assessed as inhibition of eIF4E phosphorylation at 10 uM incubated for 2 hrs by Western blot analysis
# [25] = test system: MAP kinase-interacting kinase MNK1/2 (Homo sapiens); test: Inhibition of MNK in human SKM-1 cells assessed as inhibition of eIF4E phosphorylation at 10 uM incubated for 2 hrs by Western blot analysis
# [26] = test system: MAP kinase-interacting kinase MNK1/2 (Homo sapiens); test: Inhibition of MNK in human NCI-H446 cells assessed as inhibition of eIF4E phosphorylation at 3 uM incubated for 2 hrs by Western blot analysis
# [27] = test system: MAP kinase-interacting kinase MNK1/2 (Homo sapiens); test: Inhibition of MNK in human NCI-H1299 cells assessed as inhibition of eIF4E phosphorylation at 3 uM incubated for 2 hrs by Western blot analysis
# [28] = test system: MAP kinase-interacting kinase MNK1/2 (Homo sapiens); test: Inhibition of MNK in human LNCaP C4-2B cells assessed as inhibition of eIF4E phosphorylation at 5 uM incubated for 2 hrs by Western blot analysis
# [29] = test system: MV4-11; test: Induction of cell cycle arrest in human MV4-11 cells assessed as decrease in cyclin D3 level at 3 uM incubated for 24 hrs by Western blot analysis
# Chain of mTORC1 (Homo sapiens) (Q8N122 whole entry, looked up, other chains not shown): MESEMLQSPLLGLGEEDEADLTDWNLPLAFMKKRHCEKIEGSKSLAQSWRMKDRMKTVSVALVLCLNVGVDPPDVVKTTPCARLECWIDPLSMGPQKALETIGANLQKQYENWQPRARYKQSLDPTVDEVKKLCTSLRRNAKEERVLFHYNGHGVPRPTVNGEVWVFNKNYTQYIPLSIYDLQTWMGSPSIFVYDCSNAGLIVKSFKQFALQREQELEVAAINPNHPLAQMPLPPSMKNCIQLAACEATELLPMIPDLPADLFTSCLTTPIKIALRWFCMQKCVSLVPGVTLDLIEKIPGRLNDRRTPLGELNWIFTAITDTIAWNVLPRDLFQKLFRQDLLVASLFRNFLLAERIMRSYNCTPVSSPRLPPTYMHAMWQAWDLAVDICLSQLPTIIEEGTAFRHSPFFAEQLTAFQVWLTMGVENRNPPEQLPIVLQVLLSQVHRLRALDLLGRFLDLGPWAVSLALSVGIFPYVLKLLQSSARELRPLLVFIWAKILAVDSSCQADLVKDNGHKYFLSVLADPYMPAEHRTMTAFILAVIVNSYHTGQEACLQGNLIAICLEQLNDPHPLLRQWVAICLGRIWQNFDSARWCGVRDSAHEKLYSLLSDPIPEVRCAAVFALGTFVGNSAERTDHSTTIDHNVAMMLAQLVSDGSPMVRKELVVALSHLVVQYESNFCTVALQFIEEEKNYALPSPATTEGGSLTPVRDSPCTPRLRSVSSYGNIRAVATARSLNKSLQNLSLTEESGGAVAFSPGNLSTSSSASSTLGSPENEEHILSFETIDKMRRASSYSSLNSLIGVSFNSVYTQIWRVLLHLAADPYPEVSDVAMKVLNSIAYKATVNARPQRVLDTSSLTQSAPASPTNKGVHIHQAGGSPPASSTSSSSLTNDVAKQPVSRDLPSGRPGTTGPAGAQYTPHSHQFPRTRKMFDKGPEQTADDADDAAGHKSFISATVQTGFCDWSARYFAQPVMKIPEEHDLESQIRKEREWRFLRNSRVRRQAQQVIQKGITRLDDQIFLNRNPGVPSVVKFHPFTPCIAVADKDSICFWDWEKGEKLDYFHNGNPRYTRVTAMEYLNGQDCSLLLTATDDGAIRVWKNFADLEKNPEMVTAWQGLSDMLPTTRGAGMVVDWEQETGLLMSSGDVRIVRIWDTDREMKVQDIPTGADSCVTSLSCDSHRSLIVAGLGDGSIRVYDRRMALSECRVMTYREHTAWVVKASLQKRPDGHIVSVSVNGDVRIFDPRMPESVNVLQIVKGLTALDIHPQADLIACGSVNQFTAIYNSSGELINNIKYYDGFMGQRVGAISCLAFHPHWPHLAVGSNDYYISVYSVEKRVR
# Chain of mTORC1 (Homo sapiens) (Q9BVC4 whole entry, looked up, other chains not shown): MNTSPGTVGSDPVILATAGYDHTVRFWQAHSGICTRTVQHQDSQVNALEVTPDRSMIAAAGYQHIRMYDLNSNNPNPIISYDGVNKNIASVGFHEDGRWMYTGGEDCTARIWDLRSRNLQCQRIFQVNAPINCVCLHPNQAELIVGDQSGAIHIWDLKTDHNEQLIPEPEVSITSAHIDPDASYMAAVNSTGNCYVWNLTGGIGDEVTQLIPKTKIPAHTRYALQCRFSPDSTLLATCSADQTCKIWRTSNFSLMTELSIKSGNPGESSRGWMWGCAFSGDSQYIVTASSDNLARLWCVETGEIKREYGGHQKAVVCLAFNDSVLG
# Chain of Mitogen-activated protein kinase 9 (Homo sapiens) (P45984 whole entry, looked up): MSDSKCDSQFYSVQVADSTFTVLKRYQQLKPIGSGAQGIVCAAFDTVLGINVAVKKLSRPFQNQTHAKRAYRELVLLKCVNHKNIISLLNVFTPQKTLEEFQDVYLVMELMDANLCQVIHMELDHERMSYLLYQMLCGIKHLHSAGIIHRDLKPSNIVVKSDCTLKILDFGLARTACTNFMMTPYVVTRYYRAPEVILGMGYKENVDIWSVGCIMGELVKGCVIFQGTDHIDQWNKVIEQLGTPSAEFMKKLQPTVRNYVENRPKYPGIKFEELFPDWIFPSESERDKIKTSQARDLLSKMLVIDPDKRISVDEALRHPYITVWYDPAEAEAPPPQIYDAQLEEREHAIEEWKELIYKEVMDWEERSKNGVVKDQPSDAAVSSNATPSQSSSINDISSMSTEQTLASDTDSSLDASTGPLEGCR
# Chain of Mitogen-activated protein kinase 8 (Homo sapiens) (P45983 whole entry): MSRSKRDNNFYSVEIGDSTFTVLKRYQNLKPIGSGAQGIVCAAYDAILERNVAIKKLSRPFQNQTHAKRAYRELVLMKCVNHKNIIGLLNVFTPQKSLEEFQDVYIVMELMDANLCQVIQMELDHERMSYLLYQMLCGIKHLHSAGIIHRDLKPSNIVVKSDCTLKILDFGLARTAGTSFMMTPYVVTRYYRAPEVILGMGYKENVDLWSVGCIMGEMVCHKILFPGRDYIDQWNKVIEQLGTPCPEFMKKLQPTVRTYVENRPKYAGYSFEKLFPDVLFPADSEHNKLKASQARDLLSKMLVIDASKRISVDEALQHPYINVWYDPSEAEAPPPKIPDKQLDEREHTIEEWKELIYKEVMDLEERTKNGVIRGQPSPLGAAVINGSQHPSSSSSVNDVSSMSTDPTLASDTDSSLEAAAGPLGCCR
smiles,measurement,setting,value
CN1CCN(C(=O)c2ccc(-c3nn4c(-c5ccc(C#N)cc5)cnc4s3)cc2)CC1,IC50,[1],11.5 nM
same,inhibition,[2],Active
same,inhibition,[3],inactive
same,inhibition,[4],50%
same,inhibition,[5],100%
same,inhibition,[6],Active
same,inhibition,[7],Active
same,inhibition,[8],Active
same,Activity,[9],Active
same,Activity,[10],Active
same,Activity,[11],Active
same,Activity,[12],Active
same,Activity,[13],9%
same,Activity,[14],2.7%
same,Activity,[15],89.6%
same,Activity,[16],Active
same,half-life,[17],204 min
same,AUC(0-t) at 24 h,[18],80900 ng·h/mL
same,Tmax,[19],1 h
same,CL/F,[20],8.45 mL/min/kg
same,AUC(0-t) at 24 h,[21],98500 ng·h/mL
same,T/C,[22],0.5
same,inhibition,[23],Active
same,inhibition,[24],Active
same,inhibition,[25],Active
same,inhibition,[26],Active
same,inhibition,[27],Active
same,inhibition,[28],Active
same,Activity,[29],Active
